Assay results reported in PMC3177239 (The Biochemical journal, 2011).

How the values were obtained:
[1] = system: pig tracheal submucosal glands; test: Pig tracheal submucosal glands fluid secretion
In short: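 Pig tracheas collected within 1 h postmortem into ice-cold Krebs-Ringer bicarbonate buffer (1 μM indomethacin) gassed with 95% O2/5% CO2. Serosal side bathed at 37 °C. Agents were diluted in warm gassed buffer and added serosally after basal secretion was recorded. Carbachol 10 μM was added at the end to confirm viability. Rate was taken as the volume-vs-time slope (R² > 0.8): 10-min basal, 25-min stimulated. 11 pigs, 11–43 glands, mean ± s.e.m.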

[2] = system: cAMP levels in Calu-3 cells; test: Ratiometric FRET cAMP measurement; type: cell-based; details: CO-068 50 μM or FSK 10 μM added after baseline
In short: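 Calu-3 cells were transiently transfected (Lipofectamine) with the CFP-EPAC-YFP sensor and grown on glass-bottom dishes. Cells were washed twice and held in HBSS, in the dark at room temperature, on an inverted microscope. After baseline, time-lapse images were taken every 1 min (100–300 ms exposure) with an EM-CCD camera. The background-subtracted CFP/FRET emission ratio came from 10–20 regions in 3–5 cells. n = 4–5 separate experiments, mean ± s.e.m.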

| SMILES | Effect on FSK-induced fluid secretion ([1]; CFTRinh-172 50 μM plus FSK 10 μM) | Increase in cAMP levels (CFP/FRET emission ratio) [2] | Increase in mean fluid secretion rate compared to basal secretion rate ([1]; FSK 10 μM or CO-068 50 μM, over 25 min) |
| --- | --- | --- | --- |
| O=C(O)c1ccc(/C=C2\SC(=S)N(c3cccc(C(F)(F)F)c3)C2=O)cc1 [CFTRinh-172] | markedly inhibited |  |  |
| C=C[C@@]1(C)CC(=O)[C@]2(O)[C@@]3(C)[C@@H](O)CCC(C)(C)[C@@H]3[C@H](O)[C@H](OC(C)=O)[C@@]2(C)O1 [FSK, forskolin] |  | 1.5 fold | 5 fold |
